Data on 1 substance can be found in PMC3035813 (The Journal of neuroscience : the official journal of the …, 2009).

For one test, the system named is GnRH neurons. The test can be described thus: GnRH neuron firing, targeted extracellular recordings in brain slices. The class given is cell-based, mouse. Particulars: 1 nM, 5 min, n=7.
In the next test the test system is adult male rats. Briefly: LH and testosterone in intact adult male rats after icv injection. Particulars: 100 pmol kisspeptin-10 icv alone. It counts as in vivo, rat. A digest of the protocol: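 Intact adult male rats (280–310 g; 14 h light, 22°C) with lateral-ventricle cannulae (4 mm deep; 1 mm posterior, 1.2 mm lateral to bregma), tested 24–48 h after implantation. 5 μl icv injections at 60 min intervals; 100 pmol kisspeptin-10 given with the last. Controls received saline vehicle. Jugular blood was taken 60 min later (180 min). Serum testosterone was measured by commercial kit (sensitivity 0.1 ng/tube; intraassay CV 4.5%).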

No end group written: not given here.

In the case of “kisspeptin-10 (YNWNSFGLRF; ends and bridges not checked; UniProt Q15726 112-121, looked up)”, the “effect on GnRH neuron firing activity” value in the test on GnRH neurons is listed as “markedly increased GnRH neuron firing activity”. In the test with adult male rats, the “testosterone levels at 60-min” value was 2.17 ± 0.2.
